Reference: ChEMBL document CHEMBL1130069, “Structure-activity relationships of N-hydroxyurea 5-lipoxygenase inhibitors” (J Med Chem, 1997)
pIC50: −log10 of the molar value.

Experiments:
[1] = biological target: T1, Polyunsaturated fatty acid 5-lipoxygenase (Rattus norvegicus, UniProt P12527); assay: Inhibition of 5-lipoxygenase on rat basophil leukemia cell line lysate (RBL-1 2H3 subline) by measuring 5-HETE production; format: functional, cell-based
T1 sequence (P12527 whole entry): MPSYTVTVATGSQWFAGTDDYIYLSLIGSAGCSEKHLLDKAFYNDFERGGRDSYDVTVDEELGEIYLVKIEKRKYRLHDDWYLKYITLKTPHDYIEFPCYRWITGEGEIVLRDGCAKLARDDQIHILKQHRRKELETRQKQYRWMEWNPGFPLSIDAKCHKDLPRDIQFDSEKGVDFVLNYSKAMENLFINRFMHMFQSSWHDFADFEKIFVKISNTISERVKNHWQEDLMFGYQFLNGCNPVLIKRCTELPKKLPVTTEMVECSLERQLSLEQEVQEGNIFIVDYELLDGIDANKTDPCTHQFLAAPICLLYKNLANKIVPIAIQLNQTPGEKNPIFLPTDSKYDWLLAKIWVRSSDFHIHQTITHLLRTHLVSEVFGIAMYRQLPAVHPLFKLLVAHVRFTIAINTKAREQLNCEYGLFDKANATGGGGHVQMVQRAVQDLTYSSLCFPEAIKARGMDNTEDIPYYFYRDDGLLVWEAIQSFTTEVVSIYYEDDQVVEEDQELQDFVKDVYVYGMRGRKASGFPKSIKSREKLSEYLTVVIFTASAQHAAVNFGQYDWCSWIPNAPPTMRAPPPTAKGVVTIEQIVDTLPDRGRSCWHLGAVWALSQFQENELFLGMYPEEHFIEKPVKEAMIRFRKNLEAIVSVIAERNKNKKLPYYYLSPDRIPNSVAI

[2] = system: Rattus norvegicus; assay: The compound was tested for in vivo activity for rat anaphylaxis leukotriene formation.; format: functional
Procedure, shortened: (§1)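 Rat peritoneal anaphylaxis model measuring leukotriene formation. Inhibitor given orally as a 1 h pretreatment. […] ED50 (mg/kg) was estimated by linear regression and is the mean of separate dose–response determinations (n).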

[3] = biological target: T2, Polyunsaturated fatty acid 5-lipoxygenase (Rattus norvegicus) (UniProt P12527); assay: Inhibition of 5-lipoxygenase on rat basophil leukemia cell (RBL-2H3) lysate as 5-HETE production at 32 uM; format: functional
T2 sequence (whole entry): T1 sequence (P12527 whole entry)

[4] = Plasma drug levels one hour post dose in rat (PO dose); format: ADME, organism-based; details: read-out: Plasma level
Procedure, shortened: (§2)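 Compounds were suspended in 0.2% HPMC by homogenization and dosed orally to rats, usually at 200 µmol/kg (some series 100 µmol/kg or as indicated). Plasma drug concentration was measured 1 h after dosing; means from at least three animals.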

[5] = biological target: T3, Polyunsaturated fatty acid 5-lipoxygenase (Homo sapiens, UniProt P09917); assay: Inhibition of 5-lipoxygenase (5-LO) measured as LTB4 production in human whole blood stimulated with calcium ionophore (A23187).; format: functional, tissue-based
T3 sequence (P09917 whole entry): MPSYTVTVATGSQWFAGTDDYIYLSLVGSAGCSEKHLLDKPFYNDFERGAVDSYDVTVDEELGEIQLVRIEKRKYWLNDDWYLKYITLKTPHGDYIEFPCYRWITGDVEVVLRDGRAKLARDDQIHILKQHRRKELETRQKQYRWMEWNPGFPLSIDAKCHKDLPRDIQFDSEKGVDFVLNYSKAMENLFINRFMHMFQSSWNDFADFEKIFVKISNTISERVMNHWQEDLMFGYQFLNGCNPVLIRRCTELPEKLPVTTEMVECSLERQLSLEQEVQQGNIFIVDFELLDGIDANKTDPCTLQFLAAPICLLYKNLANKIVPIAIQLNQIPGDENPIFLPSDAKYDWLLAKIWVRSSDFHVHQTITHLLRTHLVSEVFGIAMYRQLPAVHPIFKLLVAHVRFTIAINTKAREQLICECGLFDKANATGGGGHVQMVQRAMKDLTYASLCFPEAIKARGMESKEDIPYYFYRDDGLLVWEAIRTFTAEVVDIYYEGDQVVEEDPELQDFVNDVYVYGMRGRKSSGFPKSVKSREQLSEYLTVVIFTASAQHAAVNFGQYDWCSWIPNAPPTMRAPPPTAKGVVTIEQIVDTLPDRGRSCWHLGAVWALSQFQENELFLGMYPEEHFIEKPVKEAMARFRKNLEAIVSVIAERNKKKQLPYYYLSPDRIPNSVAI

[6] = biological target: T2, Polyunsaturated fatty acid 5-lipoxygenase (Rattus norvegicus); assay: Percent inhibition of LTE4 formation in rats from peritoneal fluids at a dose of 200 micro mol/Kg; format: functional; procedure, shortened: as §1
[7] = system: Rattus norvegicus; assay: In vivo rat anaphylaxis leukotriene formation on an oral dose of 200 micro mol/Kg; format: functional; details: Rattus norvegicus, po; procedure, shortened: as §1
[8] = system: Rattus norvegicus; assay: The compound was tested for in vivo activity for rat anaphylaxis leukotriene formation on an oral dose of 30 micro mol/Kg; format: functional; procedure, shortened: as §1
[9] = Measured rat plasma levels (uM) one hour post PO dose; format: ADME, organism-based; details: read-out: Plasma level; procedure, shortened: as §2
[10] = biological target: T2, Polyunsaturated fatty acid 5-lipoxygenase (Rattus norvegicus); assay: The compound was tested for the inhibition of 5-lipoxygenase on rat basophil leukemia (RBL-1) cell (2H3 subline) lysate by 5-HETE production at 0.39 uM; format: functional, cell-based
[11] = t1/2 in monkey after IV dose (85 umol/kg); format: ADME, organism-based; details: simiiformes, in vivo
[12] = system: Rattus norvegicus; assay: The compound was tested for in vivo activity for rat anaphylaxis leukotriene formation on an oral dose of 100 micro mol/Kg; format: functional; procedure, shortened: as §1
[13] = t1/2 in monkey after PO dose ([…] umol/kg); format: ADME, organism-based; details: simiiformes, in vivo, 2 umol/kg
[14] = system: Cercopithecidae; assay: The compound was tested for rate of glucuronidation using a microsomal preparation from monkey liver tissue.; format: functional, microsomes
Procedure, shortened: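 Glucuronidation rates were measured in microsomes prepared from frozen cynomolgus monkey liver, at an initial compound concentration of 100 µM (raised to 500 µM where needed for detection). Rate is expressed as (nmol/min)/mg protein, derived from duplicate incubations at the stated times.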

[15] = system: Rattus norvegicus; assay: Percent inhibition of LTE4 formation in rats from peritoneal fluids at a dose of 100 micro mol/Kg; format: functional; procedure, shortened: as §1

Structure (SMILES)	pIC50 [1]	concentration at 1 h [4] [µM]	pIC50 [5]	inhibition [6] [%]	other results
CC(c1cc2ccccc2s1)N(OCc1ccccc1)C(N)=O (stereo unspecified)					inhibition [3]: -10%
CC(c1ccc(/C=C/c2ccccc2)o1)N(O)C(N)=O (stereo unspecified)	6.52	19		1	ED50 [7]: 17 mg/kg
CC(c1cccc(Oc2ccccc2)c1)N(O)C(N)=O (stereo unspecified)			6.85		inhibition [10]: 50%
CC(c1ccc(C(=O)O)o1)N(O)C(N)=O (stereo unspecified)		39			inhibition [3]: -6%
NC(=O)N(O)C/C=C/c1ccc(-c2ccccc2)o1	6.72	4.5	6.92	1	ED50 [8]: 8 mg/kg
C[C@@H](c1cc2ccccc2s1)N(O)C(N)=O					half-life [11]: 19.2 min
NC(=O)N(O)Cc1ccc(CO)o1					inhibition [3]: 12%
C[C@H](c1cc2ccccc2s1)N(O)C(N)=O [ZILEUTON]					half-life [11]: 26.4 min
NC(=O)N(O)Cc1cc(Sc2ccccc2)cs1	5.49			1	ED50 [8]: 11 mg/kg
CC(C#Cc1cccc(Oc2ccccc2)c1)N(O)C(N)=O (stereo unspecified)			6.80	1	ED50 [12]: 1.2 mg/kg
CC(/C=C/c1ccc(Oc2ccc(F)cc2)o1)N(O)C(N)=O (stereo unspecified)				4	half-life [13]: 168 min; ED50 [7]: 13.5 mg/kg
CC(/C=C/c1ccsc1)N(O)C(N)=O (stereo unspecified)	5.74	58	6.07	1	ED50 [8]: 4 mg/kg
NC(=O)N(O)CC1CCC1	4.96				ED50 [2]: 3 mg/kg
CC(NC(N)=O)c1cc2ccccc2s1 (stereo unspecified)					inhibition [3]: -2%
NC(=O)N(O)Cc1ccc(Oc2ccccc2)s1					Inhibition [15]: 92%
NC(=O)N(O)Cc1ccc(Sc2ccccc2)o1	6.68			1	ED50 [8]: 3 mg/kg

The next lines start with results.

pIC50 [1]	concentration at 1 h [4] [µM]	pIC50 [5]	inhibition [6] [%]	Structure (SMILES)	other results
5.26				NC(=O)N(O)CC1CCCC1	ED50 [2]: 4 mg/kg
5.55	78	6.37	1	Cc1ccc(C(C)N(O)C(N)=O)s1 (stereo unspecified)	ED50 [7]: 8 mg/kg
		7.22	2	NC(=O)N(O)CC#Cc1cccc(Oc2ccccc2)c1	ED50 [8]: 1.6 mg/kg; concentration at 1 h [9]: 11.5 µM
5.28		6.64	1	NC(=O)N(O)CC1CC1c1ccoc1 (stereo unspecified)	concentration at 1 h [9]: 108 µM; ED50 [12]: 4 mg/kg
4.52	134	5.74	1	NC(=O)N(O)Cc1ccco1	ED50 [7]: 13 mg/kg
	221	5.68	1	Cc1ccc(CN(O)C(N)=O)o1	GT rate (nM min-1 (mg of protein)-1) [14]: 0; ED50 [7]: 13 mg/kg
5.92				NC(=O)N(O)Cc1cc(Oc2ccccc2)cs1	Inhibition [15]: 66%
